Rows were chosen to be rich in hits. Some 2.6% of all compounds tested hit in one or more screens of this group.
UCH37 DUB inh: inhibitors of human UCH37 deubiquitinase, primary screen, biochemical, Ub-AMC cleavage, fluorescence; Ubiquitin carboxyl-terminal hydrolase isozyme L5 (Homo sapiens), Q9Y5K5; purified proteasome/UCH37; inhibition, % (no concentration beside the values); 0.33% of 330,000 active; AID 588478, 2011;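 active = mean inhibition over replicate wells above about 20%, limit read from the data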;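 also: 0% = compound-free wells with enzyme and 100% = wells lacking proteasome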
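Schedule: 30 min plus 25 min, room temperature / Material: human UCH37 within purified proteasomes / Technique: AMC fluorescence intensity at 355/460 nm / Buffer or medium: pH 7.4 Tris-HCl (50 mM) with ovalbumin, ATP-MgCl2, DTT / Controls: wells without proteasome as full block, compound-free enzyme plus substrate as uninhibited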
SENP1 FRET inh: human SENP1 catalytic domain inhibitors, primary screen, biochemical, FRET, uHTS. AID 624204, 2012. 0.21% of 360,000 active. Sentrin-specific protease 1 (Homo sapiens), Q9P0U3. inhibition, % at 10 µM. recombinant SENP1 catalytic domain, CyPet-SUMO1-YPet FRET cleavage;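 active = inhibition at least 30% at 10 µM, raw YFP signal under a set limit, fluorescence ratio 0.5 to 1.5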;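 also: 0% = enzyme with DMSO and 100% = no enzyme wells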
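Assay system: hSENP1 catalytic domain, recombinant. Amount: SENP1 enzyme, 20 pM final. Schedule: 50 min reaction, RT, dark. Technique: FRET, CFP and YFP emission. Control set: no-enzyme wells low, DMSO-plus-enzyme wells high control.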
SENP8 block-1: SENP8 protease inhibitors, primary screen, biochemical, luminescence; inhibition, % at 10 µM; AID 2540, 2010; Sentrin-specific protease 8 (Homo sapiens), Q96LD8; purified SENP8, Z-RLRGG-aminoluciferin cleavage; 1.2% of 330,000 active; in the data active = inhibition above about 50%
Target sequence (Q96LD8 whole entry, looked up): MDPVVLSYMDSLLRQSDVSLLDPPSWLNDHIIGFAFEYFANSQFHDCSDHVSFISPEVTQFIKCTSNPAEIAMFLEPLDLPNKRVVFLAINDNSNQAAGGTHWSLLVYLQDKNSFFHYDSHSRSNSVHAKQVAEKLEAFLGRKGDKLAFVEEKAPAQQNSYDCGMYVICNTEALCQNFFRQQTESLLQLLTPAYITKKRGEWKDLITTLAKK
SENP7 inh: SENP7 protease inhibitors, primary screen, biochemical, luminescence, uHTS; Sentrin-specific protease 7 (Homo sapiens), Q9BQF6; recombinant SENP7, Z-RLRGG-aminoluciferin luminescence, 40 min; inhibition, % at 5 µM; 1.5% of 330,000 active; AID 434973, 2010;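 active = inhibition above about 50% at the single test dose, limit read from the data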;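 also: plate controls were DMSO with enzyme for no effect and no enzyme buffer wells for full effect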
Target sequence (Q9BQF6 706-1050 limits assumed): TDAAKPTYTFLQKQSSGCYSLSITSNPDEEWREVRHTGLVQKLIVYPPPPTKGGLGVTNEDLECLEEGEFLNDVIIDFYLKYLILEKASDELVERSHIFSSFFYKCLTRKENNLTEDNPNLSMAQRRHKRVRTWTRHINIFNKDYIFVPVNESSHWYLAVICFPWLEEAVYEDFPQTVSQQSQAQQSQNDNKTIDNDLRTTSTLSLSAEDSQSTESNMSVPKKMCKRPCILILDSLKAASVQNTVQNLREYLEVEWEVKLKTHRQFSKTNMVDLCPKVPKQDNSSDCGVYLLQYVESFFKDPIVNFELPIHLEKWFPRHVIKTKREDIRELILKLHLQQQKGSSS
SENP6 block: SENP6 protease inhibitors, primary screen, biochemical, luminescence, uHTS | Sentrin-specific protease 6 (Homo sapiens), Q9GZR1 | inhibition, % at 10 µM | 1.8% of 330,000 active | Recombinant SENP6 catalytic domain, aminoluciferin luminescence;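 active = inhibition above about 50% at the single tested dose, limit read from the data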;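 also: plate controls were DMSO wells with enzyme for no effect and DMSO wells lacking enzyme for full effect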
SENP8 block-2: human SENP8 protease inhibitors, primary screen, biochemical, fluorescence, Nedd8 protein substrate, uHTS; 0.64% of 360,000 active; recombinant SENP8; inhibition, % at 20 µM; Sentrin-specific protease 8 (Homo sapiens), Q96LD8; in the data active = inhibition mostly above about 40%, no sharp cut-off; inactive = mostly below about 27%
SENP8 conf: human SENP8 protease inhibitors, confirmation, biochemical, Nedd8 protein substrate, single concentration | shares compounds with SENP8 block-2 | purified SENP8, Nedd8-AMC/pro-Nedd8 cleavage fluorescence, 30 min | inhibition, % at 25 µM | 15% of 1,400 active; in the data active = inhibition mostly above about 39%, no sharp cut-off; inactive = mostly below about 34%
An asterisk follows results filed as active; i = inactive; . = no result given.

SMILES	UCH37 DUB inh	SENP1 FRET inh	SENP8 block-1	SENP7 inh	SENP6 block	SENP8 block-2	SENP8 conf
CCN(Cc1ccccc1)c1ccc(/C=C(\C#N)c2ccccn2)cc1	1	-26	7	35	43	4	.
C=CCn1c(Cn2nnc3ccccc32)nnc1SCC(=O)NN=Cc1cc(Br)cc(OC)c1O	10	.	.	.	.	.	.
CSc1ncccc1C(=O)N1CCCC(C(=O)c2cc(F)ccc2F)C1 (stereo not drawn)	6	5	1	0	-4	57*	10
O=C1CC(N2CCOCC2)=NN1c1ccc([N+](=O)[O-])cc1	15	1	16	22	29	76*	46*
CCN(CC)S(=O)(=O)c1ccc(/C=C/C(=O)Nc2ccc(N3CCOCC3)cc2)cc1	4	5	-8	-2	-4	42*	23
COc1ccc(-n2c(O)c(C=NCc3ccccn3)c3ccccc3c2=O)c(OC)c1	9	-3	-4	6	-13	41*	27
CC(C)[C@@H](C(=O)NCC1CCCO1)N1C(=O)N2CCc3c([nH]c4ccccc34)[C@@]2(C)C1=O (stereo partly drawn)	0	-4	-10	-20	-8	51*	13
Cc1cc(C)n(-c2ccc(C(=O)OCC(=O)Nc3ccc(S(N)(=O)=O)cc3)cc2)n1	-4	-2	-14	-4	-9	13	.
O=[N+]([O-])c1ccc(N2CCOCC2)cc1NCc1ccccc1	4	4	3	3	14	42*	9
C/C=C/c1ccc(OCCCCn2cncn2)c(OC)c1	0	2	7	-1	-6	2	.
Cn1c(=O)n(Cc2ccccc2)c(=O)c2c1nc1n2CCCN1C1CCCCC1	3	2	2	-4	-14	45*	10
CC(C)(C=NO)/[N+]([O-])=C/c1ccccc1	4	.	.	.	.	.	.
O=C1C2CCCCC2C(=O)N1c1ccc(NC2CCN(Cc3ccccc3)CC2)c([N+](=O)[O-])c1 (stereo not drawn)	9	3	-6	11	-10	44*	25
CCOc1ccc(N2C(=O)CC(n3nc(C)cc3C)C2=O)cc1 (stereo not drawn)	-1	0	-4	-2	-25	45*	5
CCC(=O)Nc1ccccc1Nc1cc(C#N)c(C#N)cc1[N+](=O)[O-]	7	-2	0	2	-19	42*	18
COc1ccc(-c2csc(N3C(=O)CNC3=S)n2)cc1	-2	2	.	.	.	12	.
CCn1nc(C)c(C=NNC(=O)Cc2ccc(Cl)cc2)c1C	-15	.	.	.	.	.	.
COc1ccc(OC)c(C=NNC(=O)c2cc[n+](Cc3ccccc3)cc2)c1	-17	.	.	.	.	.	.
COC1(NC(=O)c2ccccc2)C(C)=CC(=O)C=C1C	3	0	-1	-4	-9	9	.
CCOc1ccc(NC(=S)Nc2cc(OC)c(Cl)cc2OC)cc1	1	-1	1	9	11	44*	7
O=C(COC(=O)c1ccco1)Nc1nc2c(F)c(F)c(F)cc2s1	2	-72	5	2	-14	-19	.
Cc1ccc(C2NNC(=O)C2NC(=O)c2ccccc2)cc1 (stereo not drawn)	3	1	1	1	4	64*	8
Cc1cc(=O)n(-c2ccc(O)cc2)[nH]1	4	1	-7	6	-7	79*	38*
CCCc1cc(C(=O)Nc2ccc(C(C)=O)cc2)no1	4	3	-5	0	7	11	.
Cc1onc(-c2ccccc2Cl)c1-c1nc(-c2ccccn2)no1	.	-13	1	10	-1	41*	11
SMILES	UCH37 DUB inh	SENP1 FRET inh	SENP8 block-1	SENP7 inh	SENP6 block	SENP8 block-2	SENP8 conf
Cc1ccc(OCC(=O)NCCN2CCOCC2)cc1C	2	2	8	6	3	43*	8
O=C(c1ncn(Cc2ccccc2)c1C(=O)N1CCc2ccccc2C1)N1CCc2ccccc2C1	1	0	-8	-1	-8	52*	58*
CCOc1ccc(NC(=S)Nc2ccc3nsnc3c2)cc1	14	-26	-8	-5	-25	43*	39
Cc1ccc(Nc2nc(N3CCOCC3)nc(N3CCOCC3)n2)cc1	-2	3	-4	8	-23	9	.
COc1cc(NCc2ccccc2)c2ncn(C(C)C)c2c1	2	0	5	6	2	22	.
CC(=O)O[C@H]1C[C@@]2(O)[C@@H](OC(=O)c3ccccc3)C3[C@@](C)([C@@H](O)C[C@H]4OC[C@@]34OC(C)=O)[C@@H](O)[C@H](OC(C)=O)C(=C1C)C2(C)C (stereo partly drawn)	3	3	-5	0	-8	43*	15
COC(=O)C1=C(C)NC(C)=C(C(=O)OC)C1c1ccc(-c2cccc([N+](=O)[O-])c2)o1	3	4	-7	-8	-11	47*	37
COc1ccc(NC(=O)c2cccc(S(=O)(=O)N3CCOCC3)c2)cn1	-1	1	6	0	-3	80*	5
CN(C)C=Nc1cnc(C(=O)c2ccc(Cl)cc2)n1C	8	.	.	.	.	.	.
CCCC1CCC(=NNC(=O)CNc2ccc(OC)cc2)CC1 (stereo not drawn)	2	3	0	0	-7	59*	13
C/C(=C\C(=O)c1ccc(C)o1)Nc1ccc2c(c1)OCO2	10	-15	-13	-2	-9	47*	38
COc1ccc(CCN2C(=O)CC(NCCc3ccc(S(N)(=O)=O)cc3)C2=O)cc1OC (stereo not drawn)	4	1	-2	-2	-2	40*	21
COc1cc(C=NNC(=O)c2cc(-c3ccccc3OC(C)C)nc3ccccc23)ccc1O	0	.	.	.	.	.	.
O=C(NNc1ccccc1[N+](=O)[O-])Nc1cccc(Cl)c1	.	2	1	2	-5	40*	25
Cc1cc(C(=O)NN=Cc2ccc(OC(=O)c3ccccc3Br)cc2)n[nH]1	0	.	.	.	.	.	.
CC(Cn1cnc([N+](=O)[O-])n1)=NNC(=O)c1cccc(F)c1	3	.	.	.	.	.	.
